Published values pooled from the literature.
Protocols differ between the studies behind these lines. pIC50: −log10 of the molar value.
KCNH2: Voltage-gated inwardly rectifying potassium channel KCNH2 (KCNH2, Homo sapiens, UniProt Q12809)
PDE4D: 3',5'-cyclic-AMP phosphodiesterase 4D (PDE4D, Homo sapiens, UniProt Q08499)
Antigen peptide transporter 1/Antigen peptide transporter 2: Antigen peptide transporter 1/Antigen peptide transporter 2 (Homo sapiens, UniProt Q03518+Q03519)
TEAD4: Transcriptional enhancer factor TEF-3 (TEAD4, Homo sapiens, UniProt Q15561)
CDK7 with cyclin H: Cyclin-dependent kinase 7, with cyclin H (CDK7, Homo sapiens, UniProt P50613)

Compound | target | assay | system | conditions | pIC50
CN1[C@@H](CC(=O)c2ccccc2)CCC[C@H]1C[C@H](O)c1ccccc1 | KCNH2 | ligand displacement | HEK293 | 1 h, pH 7.4, cell membranes | 5.82
CCCCOc1ccc(C(=O)CCN2CCCCC2)cc1 | PDE4D | enzyme activity, inhibitor, radiometric | – | – | 4.95
CC(C)[C@H](NC(=O)[C@H](C)N)C(=O)N[C@@H](C)C(=O)N[C@@H](C)C(=O)N[C@@H](C)C(=O)N[C@@H](C)C(=O)N[C@@H](C)C(=O)N[C@@H](C)C(=O)N[C@@H](C)C(=O)N[C@@H](CCCCN)C(=O)O | Antigen peptide transporter 1/Antigen peptide transporter 2 | ligand displacement | – | – | 5.03
O=c1c2ccccc2[nH]c(=S)n1-c1ccccc1 | Prothrombin (F2, Homo sapiens, UniProt P00734) | enzyme activity, inhibitor | – | – | 4.03
CC(C)c1cccc(=O)c(O)c1 | eno (Escherichia coli, UniProt P0A6P9) | enzyme activity, inhibitor, absorbance | – | – | 4.96 to 5.10
CC(NC(C)(C)C)C(=O)c1cccc(Cl)c1 (centres unmarked) | Sodium-dependent dopamine transporter (Slc6a3, Rattus norvegicus, UniProt P23977) | transporter uptake, inhibitor, radiometric | – | – | 6.52
CSCC[C@H](NC(=O)[C@H](CCCNC(=N)N)NC(=O)[C@H](CCSC)NC(=O)[C@@H]1CCCN1C(=O)[C@H](CC(C)C)NC(=O)[C@H](CO)NC(=O)[C@H](C)NC(=O)[C@@H]1CCCN1C(=O)[C@@H](NC(=O)[C@H](CC(N)=O)NC(=O)[C@H](CO)NC(=O)[C@H](CO)NC(=O)[C@H](CCCCN)NC(=O)[C@@H]1CCCN1C(=O)[C@H](CC(N)=O)NC(=O)[C@H](CCSC)NC(=O)[C@@H](NC(=O)[C@H](CO)NC(=O)[C@H](CC(N)=O)NC(=O)[C@H](Cc1ccccc1)NC(=O)[C@H](CC(C)C)NC(=O)[C@H](CC(C)C)NC(=O)[C@H](CCC(=O)O)NC(=O)[C@H](CC(C)C)NC(=O)[C@H](CC(=O)O)NC(=O)[C@@H](NC(=O)[C@H](CCC(N)=O)NC(=O)[C@H](CO)NC(C)=O)[C@@H](C)O)C(C)C)C(C)C)C(=O)N[C@@H](CCCNC(=N)N)C(=O)N[C@@H](CC(N)=O)C(=O)N[C@@H](CC(C)C)C(=O)N1CCC[C@H]1C(=O)N[C@@H](CC(=O)O)C(=O)N[C@@H](CO)C(=O)N[C@@H](Cc1ccccc1)C(=O)N[C@@H](Cc1ccccc1)C(=O)N[C@@H](CCCCN)C(=O)N1CCC[C@H]1C(=O)N1CCC[C@H]1C(N)=O | TEAD4 | protein-protein interaction, inhibitor, TR-FRET | – | – | 7.19
COc1c(-c2ccc3c(c2)OCO3)oc2c(ccc3occc32)c1=O | CDK7 with cyclin H | enzyme activity, inhibitor, ADP detection | – | – | < 4.30
CCCCCCCCCCCCCC(=O)O[C@@H]1[C@@H](C)[C@@]2(O)[C@@H](C=C(CO)C[C@]3(O)C(=O)C(C)=C[C@@H]23)[C@@H]2C(C)(C)[C@]12OC(C)=O | Proteinase-activated receptor 2 (F2RL1, Homo sapiens, UniProt P55085) | calcium signal, antagonist | – | – | 8.23
CC(C)C[C@H](NC(=O)[C@H](C)NC(=O)[C@H](C)NC(=O)[C@H](C)NC(=O)[C@H](C)NC(=O)[C@H](C)NC(=O)[C@H](C)NC(=O)[C@H](CCCNC(=N)N)NC(=O)[C@H](C)N)C(=O)O | Antigen peptide transporter 1/Antigen peptide transporter 2 | ligand displacement | – | – | 6.05
O=c1cc(-c2ccccc2)oc2c1ccc1occc12 | CDK7 with cyclin H | enzyme activity, inhibitor, ADP detection | – | – | 5.32
CN1[C@@H](CCc2ccccc2)CCC[C@H]1CCc1ccccc1 | KCNH2 | ligand displacement | HEK293 | 1 h, pH 7.4, cell membranes | 6.62
CC[C@H](C)[C@H](NC(=O)[C@H](CCCNC(=N)N)NC(=O)CN)C(=O)N[C@@H](CC(=O)O)C(=O)N[C@@H](CCCCN)C(=O)N1CCC[C@H]1C(=O)N[C@H](C(=O)N[C@@H](CC(C)C)C(=O)N[C@@H](C)C(=O)O)[C@@H](C)CC | Antigen peptide transporter 1/Antigen peptide transporter 2 | ligand displacement | – | – | 5.27
CCc1c(C)nc(-c2ccc(Cl)s2)nc1Nc1ccc(CC(=O)O)cc1 | 3',5'-cyclic-AMP phosphodiesterase 4D (PDE4D, Homo sapiens, UniProt Q08499, S190D/S715A/S717A) | enzyme activity, inhibitor, fluorescence | – | – | 5.80
CC(C)C[C@H](NC(=O)[C@H](CCC(=O)O)NC(=O)[C@@H](NC(=O)[C@H](CO)NC(=O)[C@H](CCCCN)NC(=O)[C@H](CCC(N)=O)NC(=O)[C@H](Cc1ccc(O)cc1)NC(=O)[C@@H](N)CCCNC(=N)N)[C@@H](C)O)C(=O)O | Antigen peptide transporter 1/Antigen peptide transporter 2 | ligand displacement | – | – | 4.00
COc1cc(C(=O)NS(=O)(=O)c2ccccc2C)ccc1Cc1cn(C)c2ccc(NC(=O)OC3CCCC3)cc12 | PDE4D | enzyme activity, inhibitor, radiometric | – | – | 5.27
CC[C@H](C)[C@H](NC(=O)[C@H](CCCNC(=N)N)NC(=O)CN)C(=O)N[C@@H](CC(=O)O)C(=O)N[C@@H](CCCCN)C(=O)N1CCC[C@H]1C(=O)N[C@H](C(=O)N[C@@H](CC(C)C)C(=O)N[C@@H](CCCCN)C(=O)O)[C@@H](C)CC | Antigen peptide transporter 1/Antigen peptide transporter 2 | ligand displacement | – | – | 5.57
C[C@H]1COCCN1c1nc(NCc2cccnc2C(F)(F)F)c2cccnc2n1 | KCNH2 | ion current, inhibitor | – | – | < 4.48
CC(C)C[C@H](NC(=O)[C@H](CCC(=O)O)NC(=O)[C@@H](NC(=O)[C@H](CO)NC(=O)[C@H](CCCCN)NC(=O)[C@H](CCC(N)=O)NC(=O)[C@H](Cc1ccc(O)cc1)NC(=O)[C@H](C)NC(=O)[C@@H](N)CCCNC(=N)N)[C@@H](C)O)C(=O)O | Antigen peptide transporter 1/Antigen peptide transporter 2 | ligand displacement | – | – | 6.40
CC[C@H](C)[C@H](NC(=O)[C@@H](NC(=O)[C@H](CC(N)=O)NC(=O)[C@H](CCCCN)NC(=O)[C@@H]1CCCN1C(=O)[C@H](CC(N)=O)NC(=O)[C@H](CCSC)NC(=O)[C@@H](NC(=O)[C@H](C)NC(=O)[C@H](CC(N)=O)NC(=O)[C@H](Cc1ccccc1)NC(=O)[C@H](CC(C)C)NC(=O)[C@H](C)NC(=O)[C@H](CCC(=O)O)NC(=O)[C@H](CC(C)C)NC(=O)[C@H](CC(=O)O)NC(=O)[C@@H](NC(=O)[C@H](CCC(=O)O)NC(=O)[C@H](CO)NC(C)=O)[C@@H](C)O)C(C)C)[C@@H](C)O)C(=O)N[C@H](C(=O)N1CCC[C@H]1C(=O)N1CCC[C@H]1C(=O)N[C@@H](CO)C(=O)N[C@H](C(=O)N1CCC[C@H]1C(=O)N[C@@H](CCSC)C(=O)N[C@@H](CCCNC(=N)N)C(=O)N[C@@H](CC(C)C)C(=O)N[C@@H](CCCNC(=N)N)C(=O)N[C@@H](CCCCN)C(=O)N[C@@H](CC(C)C)C(=O)N1CCC[C@H]1C(=O)N[C@@H](CC(=O)O)C(=O)N[C@@H](CO)C(=O)N[C@@H](Cc1ccccc1)C(=O)N[C@@H](Cc1ccccc1)C(=O)N[C@H](C(=O)N1CCC[C@H]1C(=O)N1CCC[C@H]1C(N)=O)[C@@H](C)O)C(C)C)C(C)C | TEAD4 | protein-protein interaction, inhibitor, TR-FRET | – | – | 7.19
